Laboratory results from ChEMBL document CHEMBL1124879, “Inotropic "A" ring substituted sulmazole and isomazole analogues” (1990).

What was measured:
Cavia porcellus [1] = species on record: Cavia porcellus; assay: In vitro concentration required to give a 50% increase in basal contractile force in an isolated paced guinea pig papillary muscle preparation; type: functional, Muscle tissue
Procedure, shortened: (§1)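 Isolated guinea pig papillary muscle, loaded at 500 mg, in Krebs-Henseleit with 2.5 mM Ca2+, gassed 95% O2-5% CO2, 34 °C. Paced with 1-ms rectangular pulses at 1.5 Hz, 20% above threshold voltage. Isometric tension recorded. Preparations not contracting uniformly after 60 min were rejected. pA50 is the -log concentration giving a 50% rise in basal force. Top concentrations tested were 0.2, 1 or 5 mM.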

Cavia porcellus [2] = species on record: Cavia porcellus; assay: In vitro concentration required to give a 50% increase in basal contractile force in an isolated paced guinea pig papillary muscle preparation at 1mM; i = 'inactive'; type: functional; conditions: Muscle tissue; procedure, shortened: as §1
Cavia porcellus [3] = species on record: Cavia porcellus; assay: In vitro concentration required to give a 50% increase in basal contractile force in an isolated paced guinea pig papillary muscle preparation at 5mM; i = 'inactive'; type: functional; conditions: Muscle tissue; procedure, shortened: as §1
Canis familiaris [4] = species on record: Canis familiaris; assay: The effective dose was measured to produce the 10%increase in heart rate.; type: functional, Canis lupus familiaris
Procedure, shortened: (§2)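 Anesthetized open-chest beagle dogs, 8.5-13 kg, thiopentone induction, α-chloralose/pentobarbitone maintenance, single iv bolus at 0.1 mL/kg. Heart rate taken by tachograph. Doses (mg/kg iv) giving a 50% rise in dP/dt, a 30% fall in diastolic pressure and a 10% rise in heart rate were calculated from mean dose-response data.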

Canis familiaris [5] = species on record: Canis familiaris; assay: The effective dose to produce the 30%decrease in diastolic blood pressure.; type: functional, Canis lupus familiaris, Artery; procedure, shortened: as §2
Canis familiaris [6] = assay: Maximum percentage increase in heart rate produced by the compound at a dose 0.3 mg/kg; type: functional, Canis lupus familiaris
Procedure, shortened: (§3)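 Beagle dogs of either sex, 8.5-13 kg, anesthetized and open-chest. Induction with thiopentone sodium 30 mg/kg iv, then maintenance with α-chloralose 15 mg/kg plus pentobarbitone 6 mg/kg via a femoral vein cannula. Single iv bolus at 0.1 mL/kg, with vehicle bolus in every animal. Body temperature held at 37-38 °C. Maximal % change recorded for dP/dt, diastolic blood pressure and heart rate.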

Canis familiaris [7] = assay: Maximum percentage change in dP/dt, diastolic blood pressure and heart rate produced by the compound at a dose 0.3 mg/kg; type: functional, Canis lupus familiaris, Artery; procedure, shortened: as §3
Canis familiaris [8] = species on record: Canis familiaris; assay: The effective dose to produce a maximum increase in dP/dt diastolic blood pressure and heart rate; type: functional, Canis lupus familiaris, Artery; procedure, shortened: as §2
Canis familiaris [9] = assay: Maximum percentage decrease in diastolic blood pressure produced by the compound at a dose 1 mg/kg; type: functional, Canis lupus familiaris, Artery; procedure, shortened: as §3
Canis familiaris [10] = species on record: Canis familiaris; assay: The effective dose was measured to produce the 10%increase in heart rate; type: functional, Canis lupus familiaris; procedure, shortened: as §2
Canis familiaris [11] = species on record: Canis familiaris; assay: The effective dose to produce the 30%decrease in diastolic blood pressure; type: functional, Canis lupus familiaris, Artery; procedure, shortened: as §2
Canis familiaris [12] = assay: Maximum percentage increase in heart rate produced by the compound at a dose of 3 mg/kg; type: functional, Canis lupus familiaris; procedure, shortened: as §3
Canis familiaris [13] = assay: Maximum percentage change in dP/dt, diastolic blood pressure and heart rate produced by the compound at a dose 3.0 mg/kg; type: functional, Canis lupus familiaris, Artery; procedure, shortened: as §3
Canis familiaris [14] = assay: Maximum percentage decrease in diastolic blood pressure produced by the compound at a dose of 3.0 mg/kg; type: functional, Canis lupus familiaris, Artery; procedure, shortened: as §3
Canis familiaris [15] = assay: Maximum percentage change in dP/dt, diastolic blood pressure and heart rate produced by the compound at a dose of 3.0 mg/kg; type: functional, Canis lupus familiaris, Artery; procedure, shortened: as §3
Cavia porcellus [16] = species on record: Cavia porcellus; assay: In vitro concentration required to give a 50% increase in basal contractile force in an isolated paced guinea pig papillary muscle preparation at 0.2mM; i = 'inactive'; type: functional; conditions: Muscle tissue; procedure, shortened: as §1
Canis familiaris [17] = assay: Maximum percentage change in dP/dt, diastolic blood pressure and heart rate produced by the compound at a dose of a mg/kg; type: functional, Canis lupus familiaris, Artery; procedure, shortened: as §3
Canis familiaris [18] = assay: Maximum percentage decrease in diastolic blood pressure produced by the compound at a dose 3 mg/kg; type: functional, Canis lupus familiaris, Artery; procedure, shortened: as §3

Compound COc1ccc(-c2nc3cc[nH]cc-3n2)c(OC)c1 has a pA50 (Cavia porcellus [1]) of 4.01.

For COc1cc([S+](C)[O-])ccc1-c1nc2cc(O)c[nH]c-2n1 (stereo not given), the pA50 (Cavia porcellus [1]) was 3.75.

With COc1cc([S+](C)[O-])ccc1-c1nc2c(OC)cncc2[nH]1 (stereo not given) the pA50 (Cavia porcellus [1]) was 3.

With CNc1[nH]ccc2nc(-c3ccc(OC)cc3OC)nc1-2 the pA50 (Cavia porcellus [2]) was “Weak inotropic effects”.

COc1ccc(-c2nc3c(N)cncc3[nH]2)c(OC)c1 was tested, and the pA50 (Cavia porcellus [3]) was “Weak inotropic effects”.

Work on COc1c[nH]c2nc(-c3ccc([S+](C)[O-])cc3OC)nc-2c1 (stereo not given) yielded a pA50 (Cavia porcellus [1]) of 3.63.

For COc1ccc(-c2nc3cc(C(C)=O)c[nH]c-3n2)c(OC)c1, the pA50 (Cavia porcellus [2]) was “Weak inotropic effects”.

For COc1cc(SC)ccc1-c1nc2c(N)cncc2[nH]1, the pA50 (Cavia porcellus [2]) was “Weak inotropic effects”.

For COc1cc([S+](C)[O-])ccc1-c1nc2[nH]ccc(OC)c-2n1 (stereo not given), the pA50 (Cavia porcellus [1]) was 4.1.

COc1cc([S+](C)[O-])ccc1-c1nc2cnccc2[nH]1 (stereo not given) [ISOMAZOLE] was tested, and the ED10 HR (Canis familiaris [4]) was 0.056 mg/kg, the ED30 DBP (Canis familiaris [5]) was 0.16 mg/kg and the Max increase (Canis familiaris [6]) was 15%. The Max increase (Canis familiaris [7]) was 88%, the ED50 (Canis familiaris [8]) was 0.05 mg/kg and the Max decrease (Canis familiaris [9]) was 43%. The pA50 (Cavia porcellus [1]) was 4.64.

COc1cc([S+](C)[O-])ccc1-c1nc2cc(C)c[nH]c-2n1 (stereo not given) was tested, and the pA50 (Cavia porcellus [1]) was 3.73.

For COc1cc([S+](C)[O-])ccc1-c1nc2c(N)cncc2[nH]1 (stereo not given), the pA50 (Cavia porcellus [1]) was 3.72.

COc1ccc2[nH]c(-c3ccc([S+](C)[O-])cc3OC)nc2n1 (stereo not given) was tested, and the pA50 (Cavia porcellus [1]) was 3.

Work on COc1cc([S+](C)[O-])ccc1-c1nc2cccnc2[nH]1 (stereo not given) [SULMAZOLE] yielded an ED10 HR (Canis familiaris [10]) of 0.5 mg/kg, an ED30 DBP (Canis familiaris [11]) of 1 mg/kg and a Max increase (Canis familiaris [12]) of 20%. For the same compound, the Max increase (Canis familiaris [13]) was 73%, the ED50 (Canis familiaris [8]) was 0.8 mg/kg and the Max decrease (Canis familiaris [14]) was 36%. It also gave a pA50 (Cavia porcellus [1]) of 4.7.

COc1cc([S+](C)[O-])ccc1-c1nc2cc(N)c[nH]c-2n1 (stereo not given) gave an ED10 HR (Canis familiaris [4]) of 1.41 mg/kg, an ED30 DBP (Canis familiaris [5]) of over 3 mg/kg and a Max increase (Canis familiaris [15]) of 87%. For the same compound, the Max increase (Canis familiaris [12]) was 15%, the ED50 (Canis familiaris [8]) was 0.5 mg/kg and the Max decrease (Canis familiaris [14]) was 25%. It also gave a pA50 (Cavia porcellus [1]) of 4.01.

With COc1ccc(-c2nc3c(C)nccc3[nH]2)c(OC)c1 the pA50 (Cavia porcellus [16]) was “Weak inotropic effects”.

COc1cc([S+](C)[O-])ccc1-c1nc2cc(Cl)c[nH]c-2n1 (stereo not given) gave a pA50 (Cavia porcellus [1]) of 3.61.

For COc1ccc(-c2nc3cc(N)c[nH]c-3n2)c(OC)c1, the pA50 (Cavia porcellus [1]) was 4.8.

In the case of COc1cc2[nH]c(-c3ccc([S+](C)[O-])cc3OC)nc2cn1 (stereo not given), the pA50 (Cavia porcellus [1]) is reported as 3.76.

With COc1ccc(-c2nc3ccc[nH]c-3n2)c(OC)c1 the pA50 (Cavia porcellus [1]) was 5.08.

For COc1cc([S+](C)[O-])ccc1-c1nc2c(OC)nccc2[nH]1 (stereo not given), the ED10 HR (Canis familiaris [4]) was 0.28 mg/kg, the ED30 DBP (Canis familiaris [5]) was 0.2 mg/kg and the Max increase (Canis familiaris [17]) was 125%. The Max increase (Canis familiaris [6]) was 10%, the ED50 (Canis familiaris [8]) was 0.13 mg/kg and the Max decrease (Canis familiaris [18]) was 70%. The pA50 (Cavia porcellus [1]) was 3.91.
